# According to ChEMBL document CHEMBL3596125, “Discovery of substituted 1,4-dihydroquinolines as novel promising class of P-glycoprotein inhibitors: First structure-activity relationships and bioanalytical studies” (Bioorg Med Chem Lett, 2015):
# Experiments:
# Homo sapiens [1] = species: Homo sapiens; experiment: Inhibition of human P-gp expressed in mouse T-cell lymphoma assessed as ratio of rhodamine 123 uptake in P-gp expressing cells to rhodamine 123 uptake in non P-gp expressing cells at 1 uM by flow cytometric analysis relative to control; type: cell-based
# Summary of the method: (§1)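 Rhodamine 123 uptake is read by flow cytometry in the parental mouse T-lymphoma line and in the colchicine-selected subline expressing human P-gp, with or without inhibitor. Fluorescence in each line is first normalized to the untreated control of that line. The FAR value is then calculated as subline fluorescence divided by parental-line fluorescence.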
# Homo sapiens [2] = species: Homo sapiens; experiment: Inhibition of human P-gp expressed in mouse T-cell lymphoma assessed as ratio of rhodamine 123 uptake in P-gp expressing cells to rhodamine 123 uptake in non P-gp expressing cells at 10 uM by flow cytometric analysis relative to control; type: cell-based; summary of the method: as §1
# [3] = Cytotoxicity against mouse T-cell lymphoma expressing human P-gp assessed as reduction of cell viability after 48 hrs by MTT assay; type: ADME
# Summary of the method: (§2)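 MTT viability assay, with formazan formation by mitochondrial dehydrogenases as the read-out. Cells are the parental mouse T-lymphoma line or its retrovirally transfected subline expressing human P-gp, which is kept under colchicine. Cells are incubated with varying concentrations of compound for 24 or 48 h. IC50 is derived from the reduction in viability.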
# [4] = Cytotoxicity against mouse T-cell lymphoma expressing human P-gp assessed as reduction of cell viability after 24 hrs by MTT assay; type: ADME; summary of the method: as §2
# Homo sapiens [5] = species: Homo sapiens; experiment: Activity at human P-gp expressed in mouse T-cell lymphoma assessed as fluorescence ratio at 100 uM by flow cytometric analysis
# Summary of the method: (§3)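 Cells are the parental mouse T-lymphoma line and its subline transfected retrovirally with human P-gp, which is maintained under colchicine selection. The fluorescent test compound is added at 50 or 100 µM. Intrinsic compound fluorescence taken up by the cells is read by flow cytometry. The ratio relates the uptake in the P-gp-expressing subline to that in the parental line. Values are means of three determinations.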
# Homo sapiens [6] = species: Homo sapiens; experiment: Activity at human P-gp expressed in mouse T-cell lymphoma assessed as fluorescence ratio at 50 uM by flow cytometric analysis; summary of the method: as §3
# [7] = Cytotoxicity against mouse T-cell lymphoma assessed as reduction of cell viability after 48 hrs by MTT assay; summary of the method: as §2
# [8] = Cellular uptake in mouse T-cell lymphoma assessed as fluorescence ratio at 50 uM by flow cytometric analysis; type: ADME; conditions: in vitro; summary of the method: as §3
# [9] = Cytotoxicity against mouse T-cell lymphoma assessed as reduction of cell viability after 24 hrs by MTT assay; summary of the method: as §2
# [10] = Cellular uptake in mouse T-cell lymphoma assessed as fluorescence ratio at 100 uM by flow cytometric analysis; type: ADME; conditions: in vitro; summary of the method: as §3
SMILES,Ratio (Homo sapiens [1]),Ratio (Homo sapiens [2]),IC50 [3],IC50 [4],Ratio (Homo sapiens [5]),Ratio (Homo sapiens [6]),IC50 [7],Ratio [8],IC50 [9],Ratio [10]
CCOC(=O)C1=CN(Cc2ccccc2)c2ccccc2C1c1ccc(OC)cc1 (stereo unspecified),1.27,5.52,,,,,,,,
COc1ccc(CCN(C)CCCC(C#N)(c2ccc(OC)c(OC)c2)C(C)C)cc1OC (stereo unspecified),1.46,4.98,,,,,,,,
CCOC(=O)C1=CN(Cc2cccc(OC)c2)c2ccccc2C1c1ccc(OC)cc1 (stereo unspecified),2.23,9.95,,,,,,,,
CCOC(=O)C1=CN(Cc2ccc(OC)cc2)c2ccccc2C1c1ccc(OC)cc1 (stereo unspecified),2.55,12.4,,,,,,,,
CCOC(=O)C1=CN(Cc2ccccc2)c2ccccc2C1c1ccc(OC)c(OC)c1 (stereo unspecified),3.42,12.8,> 160 µM,> 160 µM,1.07,1.06,> 160 µM,1.06,> 160 µM,1.07
CCOC(=O)C1=CN(Cc2cccc(OC)c2)c2ccccc2C1c1cccc(OC)c1 (stereo unspecified),2.26,9.68,,,,,,,,
CCOC(=O)C1=CN(Cc2ccc(OC)cc2)c2ccccc2C1c1cccc(OC)c1 (stereo unspecified),2.03,10.3,,,,,,,,
CCOC(=O)C1=CN(Cc2ccccc2)c2ccccc2C1c1cc(OC)cc(OC)c1 (stereo unspecified),2.96,10.5,,,,,,,,
CCOC(=O)C1=CN(Cc2ccccc2)c2ccccc2C1c1cccc(OC)c1 (stereo unspecified),1.55,7.43,> 160 µM,> 160 µM,0.99,1.03,> 160 µM,1.03,> 160 µM,0.99
CCOC(=O)C1=CN(Cc2ccccc2)c2ccccc2C1c1ccccc1 (stereo unspecified),0.79,2.86,,,,,,,,
